≈ marks a conversion by molar mass, not a printed value.
How the values were obtained:
Format in all cases: functional
[1] = system: SF-268; test: Cytotoxicity against human SF268 cells
Outline: (§1)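 Human cancer cell lines tested: MCF-7 (breast), H-460 (lung) and SF-268 (central nervous system). Cytotoxicity was run by a previously published cell-line screening method. The same three lines were used to follow activity through fractionation.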

[2] = system: NCI-H460; test: Cytotoxicity against human H460 cells; outline: as §1
[3] = system: MCF7; test: Cytotoxicity against human MCF7 cells; outline: as §1

Compound	GI50 [1]	GI50 [2]	GI50 [3]
COc1c(CC=C(C)C)c(O)c2c(O)c3c(cc2c1CC=C(C)C)O[C@H](C)CC3=O [ADENAFLORINE A]	0.13 µg/mL (≈ 0.317 µM)	0.16 µg/mL (≈ 0.39 µM)	0.24 µg/mL (≈ 0.585 µM)
COc1c(CC=C(C)C)c(O)c2c(O)c3c(=O)cc(C)oc3cc2c1CC=C(C)C [ADENAFLORINE B]	3.9 µg/mL (≈ 9.55 µM)	2.9 µg/mL (≈ 7.1 µM)	4.3 µg/mL (≈ 10.5 µM)
CC(=O)c1c2c(c3cc(OCC=C(C)C)c(CC=C(C)C)c(O)c3c1O)C=CC(C)(C)O2 [ADENAFLORINE C]	1.4 µg/mL (≈ 3.21 µM)	1.1 µg/mL (≈ 2.52 µM)	1.2 µg/mL (≈ 2.75 µM)
CC(=O)c1c(O)c(CC=C(C)C)c2cc(OCC=C(C)C)c3c(c2c1O)OC(C)(C)C=C3 [ADENAFLORINE D]	> 10 µg/mL	9.3 µg/mL (≈ 21.3 µM)	> 10 µg/mL

Source: ChEMBL document CHEMBL1146510, “New cytotoxic naphthopyrane derivatives from Adenaria floribunda” (2004)
